In brackets after ≈: the same amount, converted by molar mass. Activity calls are given as the source filed them. The rule behind the calls is not given here.
How the values were obtained:
[1] = system: Mus musculus; assay: Inhibition of mTORC1 in po dosed mouse assessed as inhibition of HGF-induced pS6-phosphorylation in liver tissue at 100 mg/kg, po measured at >8 hrs; format: functional, organism-based; set-up: dose 100 mg/kg
How it was run: (§1)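 Time course in mouse liver: single oral dose of 100 mg/kg, sampled at 3, 6, 8 and 24 h. Inhibition of HGF-induced pAKT (S473 and T308) and pS6 in liver tissue measured against vehicle controls.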

[2] = system: Mus musculus; assay: Toxicity in mouse assessed weight loss at 100 mg/kg, po administered QD for 7 days measured on day 3 relative to vehicle-treated control; format: organism-based; set-up: dose 100 mg/kg, route oral; conditions: in vivo, 168 h
How it was run: (§2)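 Seven-day tolerability study in mice, n = 5 per group. Oral dosing QD at 60 or 100 mg/kg. Body weight monitored; animals with average weight loss >20% removed from study.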

[3] = Clearance in rat at 0.5 mg/kg, iv; format: ADME, organism-based; set-up: dose 0.5 mg/kg, route intravenous; conditions: in vivo
[4] = system: Mus musculus; assay: Toxicity in mouse assessed adverse effects at 60 mg/kg, po administered QD for 7 days relative to vehicle-treated control; format: organism-based; set-up: dose 60 mg/kg, route oral; conditions: in vivo, 168 h; how it was run: as §2
[5] = Oral bioavailability in rat at 5 mg/kg; format: ADME, organism-based; conditions: in vivo
How it was run: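 Rat oral PK at 5.0 mpk in 1% Tween 80, 2% HPMC, 97% H2O, pH 2.2 (methanesulfonic acid).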

[6] = Efflux ratio of apparent permeability from basal to apical to apical to basal side of pig LLC-PK1 cells; format: ADME, cell-based, Sus scrofa
[7] = Half life in rat at 1 mg/kg, iv; format: ADME, organism-based; set-up: dose 1 mg/kg, route intravenous; conditions: in vivo
[8] = Apparent permeability from basal to apical side of pig LLC-PK1 cells; format: ADME, cell-based, Sus scrofa
[9] = system: Rattus norvegicus; assay: Drug metabolism in po dosed Sprague-Dawley rat assessed as pyrazole glucuronide derivative; format: ADME, organism-based; conditions: in vivo
[10] = Drug excretion in po dosed Sprague-Dawley rat urine; format: ADME, organism-based; conditions: in vivo
[11] = system: Mus musculus; assay: Inhibition of PI3Kalpha in po dosed mouse assessed as inhibition of HGF-induced AKT Thr308-phosphorylation in liver tissue at 100 mg/kg, po measured at >8 hrs; format: functional, organism-based; set-up: dose 100 mg/kg; how it was run: as §1
[12] = Volume of distribution at steady state in rat at 0.5 mg/kg, iv; format: ADME, organism-based; set-up: dose 0.5 mg/kg, route intravenous; conditions: in vivo, read-out: Vdss
[13] = AUC in rat at 0.5 mg/kg, iv; format: ADME, organism-based, Plasma; set-up: dose 0.5 mg/kg, route intravenous; conditions: plasma
[14] = system: U-87MG ATCC; assay: Antitumor activity against human U87MG cells xenografted in po dosed mouse assessed as tumor growth inhibition administered QD for 2 weeks; format: functional, organism-based
How it was run: (§3)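 Mice bearing established U87-MG tumours dosed orally with vehicle or compound at 10, 30 or 60 mg/kg QD or 30 mg/kg BID for 2 weeks. Tumour volume (mm3) tracked, mean ± SE, n = 10. TGI relative to vehicle controls; significance by repeated-measures ANOVA followed by Dunnett's test.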

[15] = Volume of distribution at steady state in rat at 1 mg/kg, iv; format: ADME, organism-based; set-up: dose 1 mg/kg, route intravenous; conditions: in vivo, read-out: Vdss
[16] = system: Mus musculus; assay: Inhibition of mTORC2 in po dosed mouse assessed as inhibition of HGF-induced AKT Ser473-phosphorylation in liver tissue at 100 mg/kg, po measured at 24 hrs; format: functional, organism-based; set-up: dose 100 mg/kg; how it was run: as §1
[17] = system: Mus musculus; assay: Inhibition of mTORC1 in po dosed mouse assessed as inhibition of HGF-induced pS6-phosphorylation in liver tissue at 100 mg/kg, po measured at 24 hrs; format: functional, organism-based; set-up: dose 100 mg/kg; how it was run: as §1
[18] = Clearance in rat liver microsomes; format: ADME, Microsome; conditions: read-out: CLH
[19] = system: Rattus norvegicus; assay: Drug metabolism in po dosed Sprague-Dawley rat assessed as triazine amine glucuronide derivative; format: ADME, organism-based; conditions: in vivo
[20] = Solubility of the compound in phosphate buffered saline; format: physicochemical
[21] = Antitumor activity against human U87MG cells xenografted in mouse assessed as tumor growth inhibition at 60 mg/kg, po administered QD for 2 weeks relative to vehicle-treated control; format: functional, U-87MG ATCC; conditions: U-87 MG, 336 h, read-out: TGI; how it was run: as §3
[22] = Clearance in human liver microsomes; format: ADME, Microsome; conditions: read-out: CLH
[23] = Plasma protein binding in rat at 5 mg/kg, po; format: ADME, organism-based; set-up: dose 5 mg/kg, route oral; conditions: read-out: PPB (converted)
[24] = Clearance in rat at 1 mg/kg, iv; format: ADME, organism-based; set-up: dose 1 mg/kg, route intravenous; conditions: in vivo
[25] = species on record: Mus musculus; assay: animal or person; conditions: Liver, 6 h
[26] = Half life in rat at 0.5 mg/kg, iv; format: ADME, organism-based; set-up: dose 0.5 mg/kg, route intravenous; conditions: in vivo
[27] = target: Phosphatidylinositol 4,5-bisphosphate 3-kinase catalytic subunit beta isoform (Homo sapiens, UniProt P42338); assay: Inhibition of PI3Kbeta by AlphaScreen assay
Chain of Phosphatidylinositol 4,5-bisphosphate 3-kinase catalytic subunit beta isoform (P42338 whole entry, canonical isoform): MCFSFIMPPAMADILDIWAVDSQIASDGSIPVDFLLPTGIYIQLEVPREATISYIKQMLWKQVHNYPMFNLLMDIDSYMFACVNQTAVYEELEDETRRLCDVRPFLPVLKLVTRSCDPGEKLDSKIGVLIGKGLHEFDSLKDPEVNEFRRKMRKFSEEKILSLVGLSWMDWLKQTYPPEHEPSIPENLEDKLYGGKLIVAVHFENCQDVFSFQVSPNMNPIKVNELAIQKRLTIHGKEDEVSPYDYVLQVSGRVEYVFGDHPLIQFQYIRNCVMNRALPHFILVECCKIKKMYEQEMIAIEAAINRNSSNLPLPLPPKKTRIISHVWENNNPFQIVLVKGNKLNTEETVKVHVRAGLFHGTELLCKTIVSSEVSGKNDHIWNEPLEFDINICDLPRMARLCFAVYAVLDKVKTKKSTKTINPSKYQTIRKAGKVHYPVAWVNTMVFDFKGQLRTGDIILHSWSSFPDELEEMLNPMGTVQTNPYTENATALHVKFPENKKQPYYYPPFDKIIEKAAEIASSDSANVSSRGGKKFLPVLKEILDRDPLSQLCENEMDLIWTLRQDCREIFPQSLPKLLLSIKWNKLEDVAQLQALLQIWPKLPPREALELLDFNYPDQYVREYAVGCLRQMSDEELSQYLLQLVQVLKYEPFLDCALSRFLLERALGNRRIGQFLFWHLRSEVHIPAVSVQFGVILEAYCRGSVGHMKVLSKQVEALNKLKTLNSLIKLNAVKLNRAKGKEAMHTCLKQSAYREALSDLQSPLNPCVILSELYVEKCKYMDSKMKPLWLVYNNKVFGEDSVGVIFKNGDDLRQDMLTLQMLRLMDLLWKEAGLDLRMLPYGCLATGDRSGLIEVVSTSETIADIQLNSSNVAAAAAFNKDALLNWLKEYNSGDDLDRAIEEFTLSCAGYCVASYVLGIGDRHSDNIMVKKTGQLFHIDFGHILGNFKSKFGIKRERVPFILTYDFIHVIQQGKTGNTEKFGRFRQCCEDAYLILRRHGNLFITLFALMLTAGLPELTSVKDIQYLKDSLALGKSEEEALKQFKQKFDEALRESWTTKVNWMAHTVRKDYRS

[28] = Inhibition of mTORC1-mediated 4EBP1-phosphorylation in human U87 cells; format: cell-based, U-87MG ATCC; conditions: Homo sapiens, U-87 MG; read-out: IC50
[29] = target: Phosphatidylinositol 4,5-bisphosphate 3-kinase catalytic subunit alpha isoform (Homo sapiens, UniProt P42336); assay: Inhibition of PI3Kalpha by AlphaScreen assay
Chain of Phosphatidylinositol 4,5-bisphosphate 3-kinase catalytic subunit alpha isoform (P42336 whole entry, canonical isoform): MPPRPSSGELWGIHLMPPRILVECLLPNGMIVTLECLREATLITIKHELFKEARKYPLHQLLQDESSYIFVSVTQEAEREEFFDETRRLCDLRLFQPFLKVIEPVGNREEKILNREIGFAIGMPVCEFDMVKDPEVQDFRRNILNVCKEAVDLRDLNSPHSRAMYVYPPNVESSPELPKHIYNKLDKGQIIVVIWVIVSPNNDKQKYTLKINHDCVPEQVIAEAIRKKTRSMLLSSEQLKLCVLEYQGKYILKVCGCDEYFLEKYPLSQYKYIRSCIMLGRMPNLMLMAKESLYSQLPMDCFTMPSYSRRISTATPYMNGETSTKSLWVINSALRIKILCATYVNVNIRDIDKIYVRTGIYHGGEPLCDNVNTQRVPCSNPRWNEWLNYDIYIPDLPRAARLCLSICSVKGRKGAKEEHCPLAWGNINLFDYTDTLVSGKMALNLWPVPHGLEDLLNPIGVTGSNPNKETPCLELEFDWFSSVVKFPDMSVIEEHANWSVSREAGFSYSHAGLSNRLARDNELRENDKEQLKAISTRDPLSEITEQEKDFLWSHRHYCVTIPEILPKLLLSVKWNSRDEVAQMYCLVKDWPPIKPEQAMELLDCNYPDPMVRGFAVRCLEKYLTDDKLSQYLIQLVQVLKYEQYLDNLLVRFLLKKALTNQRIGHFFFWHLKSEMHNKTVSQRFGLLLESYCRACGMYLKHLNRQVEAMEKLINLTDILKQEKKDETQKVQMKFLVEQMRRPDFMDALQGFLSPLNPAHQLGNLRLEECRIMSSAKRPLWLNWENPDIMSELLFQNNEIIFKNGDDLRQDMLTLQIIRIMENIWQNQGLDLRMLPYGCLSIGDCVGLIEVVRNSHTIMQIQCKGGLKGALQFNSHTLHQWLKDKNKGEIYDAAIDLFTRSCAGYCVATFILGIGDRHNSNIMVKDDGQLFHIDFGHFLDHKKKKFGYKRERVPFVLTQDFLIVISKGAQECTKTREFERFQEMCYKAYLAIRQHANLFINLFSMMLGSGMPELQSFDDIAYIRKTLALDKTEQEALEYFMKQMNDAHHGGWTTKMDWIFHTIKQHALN

[30] = Antitumor activity against human U87MG cells xenografted in mouse assessed as tumor growth inhibition at 30 mg/kg, po administered BID for 2 weeks relative to vehicle-treated control; format: functional, U-87MG ATCC; conditions: U-87 MG, 336 h, read-out: TGI; how it was run: as §3
[31] = Inhibition of mTORC1-mediated pS6 Ser240/244-phosphorylation in human U87MG cells; format: cell-based, U-87MG ATCC; conditions: U-87 MG
How it was run: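 Cell assay in U87MG cells measuring phosphorylation of the mTOR substrate S6 (S240/244), n ≥ 2.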

[32] = system: Mus musculus; assay: Inhibition of PI3Kalpha in po dosed mouse assessed as inhibition of HGF-induced AKT Thr308-phosphorylation in liver tissue after 6 hrs; format: functional, organism-based
How it was run: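 Single oral dose to mice of vehicle (50% PEG400, 1% Pluronic F68, pH 2.2 with MSA) or compound at 10, 30 or 100 mg/kg, n = 3 per dose. HGF-stimulated liver taken at 6 h; pAKT (S473, T308) and pS6RP measured in lysate by MSD assay. Plasma drug levels measured. Factorial ANOVA versus vehicle, then Dunnett's test.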

[33] = Solubility of the compound in simulated intestinal fluid; format: physicochemical
[34] = Solubility of the compound in 0.01 N HCl; format: physicochemical; conditions: 0.01 N HCl; read-out: solubility
[35] = Drug excretion in iv dosed Sprague-Dawley rat urine; format: ADME, organism-based; conditions: in vivo
[36] = system: U-87MG ATCC; assay: Antitumor activity against human U87MG cells xenografted in po dosed mouse assessed as tumor growth inhibition administered BID for 2 weeks; format: functional, organism-based; how it was run: as §3
[37] = species on record: Mus musculus; assay: animal or person; conditions: Liver, 6 h; remark: listed apart in the source
[38] = Oral bioavailability in rat at 1 mg/kg; format: ADME, organism-based; conditions: in vivo
[39] = Apparent permeability from apical to basal side of pig LLC-PK1 cells; format: ADME, cell-based, Sus scrofa
[40] = system: Mus musculus; assay: Inhibition of mTORC2 in po dosed mouse assessed as inhibition of HGF-induced AKT Ser473-phosphorylation in liver tissue at 100 mg/kg, po measured at >8 hrs; format: functional, organism-based; set-up: dose 100 mg/kg; how it was run: as §1
[41] = Inhibition of mTORC2-mediated AKT Ser473-phosphorylation in human U87 cells; format: cell-based, U-87MG ATCC; conditions: U-87 MG
How it was run: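 Cell assay in U87 cells measuring pAKT (S473), n ≥ 2.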

[42] = system: Rattus norvegicus; assay: Drug metabolism in po dosed Sprague-Dawley rat assessed as imidazopyridine oxidation; format: ADME, organism-based; conditions: in vivo
[43] = system: Mus musculus; assay: Inhibition of PI3Kalpha in po dosed mouse assessed as inhibition of HGF-induced AKT Thr308-phosphorylation in liver tissue at 100 mg/kg, po measured at 24 hrs; format: functional, organism-based; set-up: dose 100 mg/kg; how it was run: as §1

clearance [3]: 30 mL/min/kg | bioavailability [5]: 24% | efflux ratio [6]: 2.4 | half-life [7]: 27 min | Papp B→A [8]: 33.7 ×10⁻⁶ cm/s | Drug metabolism [9]: Active | Drug excretion [10]: Active | Vd [12]: 1.14 L/kg | AUC [13]: 1.8 µM·h | Vd [15]: 1.1 L/kg | microsomal CLint [18]: 29 µL/min/mg | Drug metabolism [19]: Active | solubility [20]: 6.3 µg/mL (≈ 20.5 µM) | microsomal CLint [22]: 24 µL/min/mg | fraction unbound [23]: 0.023 | clearance [24]: 30 mL/min/kg | IC50 [25]: 71 nM | half-life [26]: 26.4 min | IC50 [27]: 1130 nM | IC50 [28]: 162 nM | IC50 [29]: 590 nM | IC50 [31]: 69 nM | solubility [33]: 27 µg/mL (≈ 87.9 µM) | solubility [34]: > 200 µg/mL | Drug excretion [35]: Active | IC50 [37]: 53 nM | bioavailability [38]: 24% | Papp A→B [39]: 13.8 ×10⁻⁶ cm/s | IC50 [41]: 19 nM | Drug metabolism [42]: Active
Structure (SMILES): Cc1nc(N)nc(-c2c(Nc3cc[nH]n3)nc3ccccn23)n1
inhibition [1]: Active | Activity [2]: > 20% | Activity [4]: Non-toxic | inhibition [11]: Active | TGI [14]: Dose-dependent effect | inhibition [16]: inactive | inhibition [17]: inactive | inhibition in vivo at 60 mg/kg [21]: 82% | inhibition in vivo at 30 mg/kg [30]: 84% | inhibition [32]: Dose-dependent effect | TGI [36]: Dose-dependent effect | inhibition [40]: Active | inhibition [43]: inactive
